Test results from ChEMBL document CHEMBL3608231, “Eremophilane Sesquiterpenes and Polyketones Produced by an Endophytic Guignardia Fungus from the Toxic Plant Gelsemium elegans” (J Nat Prod, 2015).
Calls of active or inactive are those of the source.

Key:
Type in all cases: functional, cell-based
[1] = test system: HCT-8; assay: Cytotoxicity against human HCT8 cells after 72 hrs by MTT assay
Summary of the method: (§1)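 Cells kept in RPMI 1640 with 10% FBS in 96-well plates, 24 h at 37 °C, then samples added from DMSO solution at final 10 μM. Growth assessed after 72 h by MTT (4 h at 37 °C), formazan dissolved in DMSO, absorbance at 570 nm. Camptothecin as positive control.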

[2] = test system: A549; assay: Cytotoxicity against human A549 cells after 72 hrs by MTT assay; summary of the method: as §1
[3] = test system: Bel-7402; assay: Cytotoxicity against human Bel7402 cells after 72 hrs by MTT assay; summary of the method: as §1
[4] = test system: A2780; assay: Cytotoxicity against human A2780 cells after 72 hrs by MTT assay; summary of the method: as §1
[5] = test system: BGC-823; assay: Cytotoxicity against human BGC823 cells after 72 hrs by MTT assay; summary of the method: as §1
[6] = test system: HCT-116; assay: Cytotoxicity against human HCT116 cells after 72 hrs by MTT assay; summary of the method: as §1

Measured: Activity

C[C@H]1CCC(=O)O[C@@H]2C(=O)c3c(O)cccc3O[C@H]21
inactive: all assays above

C=C(C)[C@@H]1C[C@@]2(C)C(=CC(=O)C[C@@H]2C)C[C@H]1O
inactive: all assays above

C=C(C)[C@H]1C[C@@]2(C)C(=CC1=O)[C@H](O)[C@H](O)C[C@@H]2C
inactive: all assays above

C=C(C(C)=O)C(=C\c1cccc(C)c1N)/C(=C/O)CC
inactive: all assays above

C=C(C)[C@@H]1C[C@@]2(C)C(=CC1=O)[C@@H](O)[C@H](O)[C@H](O)[C@@H]2C
inactive: all assays above

CC(=O)O[C@H]1[C@@H](O)CC2=CC(=O)C(O)=C[C@]2(C)[C@H]1C
inactive: all assays above

C=C1CC[C@H]2C(C)(C)CCC[C@]2(C)[C@H]1C[C@@]12O[C@@H]1[C@H](O)C(CO)=CC2=O
inactive: all assays above

C=C(C)[C@@H]1CC[C@@]2(C)OC3=C(C[C@@H]12)C(=O)[C@@H]1C[C@@]3(O)CO1
inactive: all assays above

CC(C)=C1C[C@@]2(C)C(=CC1=O)[C@@H](O)[C@H](O)[C@H](O)[C@@H]2C
inactive: all assays above
